# Measured values published in article PMC6904838 (International Journal for Parasitology: Drugs and Drug …, 2019).
# Tests used:
# [1] = test system: L. infantum promastigotes; assay: In vitro assay on iRFP-L. infantum promastigotes; type: cell-based, Leishmania infantum
# Procedure, shortened: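 iRFP-expressing L. infantum BCN150 promastigotes at 1 × 10^6 cells/mL in supplemented M199 (25 mM HEPES pH 6.9, 10% FBS). DMSO stocks were diluted in M199 to 0.01–200 μM final, with 72 h exposure at 26 °C. Viability was read as 713 nm infrared fluorescence, in triplicate. EC50 came from nonlinear fits. SIp = HepG2 72 h Alamar Blue CC50 / promastigote EC50.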
# L. infantum amastigotes = type: cell-based, Leishmania infantum
# Procedure, shortened: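 Female BALB/c mice were infected intraperitoneally with 10^8 iRFP-expressing metacyclic promastigotes. After five weeks, spleen cells were collagenase-dispersed into RPMI with 10% FBS and exposed to test compound (0.01–200 μM) at 37 °C, 5% CO2. After 72 h, amastigote viability was read by infrared fluorescence at 713 nm, and EC50 came from a nonlinear fit. HepG2 CC50 (Alamar Blue, 72 h, 0.01–200 μM) was divided by this EC50.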
# HepG2 cytotoxicity = type: cell-based; details: human, HepG2 cells (ATCC HB-8065)
# Procedure, shortened: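 HepG2 human hepatocarcinoma cells in Glutamax DMEM with 10% FBS and penicillin/streptomycin, seeded and held at 37 °C under 5% CO2. Serial dilutions of test compound (0.01–200 μM) added, viability read after 72 h by Alamar Blue per manufacturer's protocol. CC50 derived by non-linear fitting of viability versus concentration.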
compound,measurement,setting,value
"CCCCCCCCCCCCCCCCOP(=O)([O-])OCC[N+](C)(C)C [MTF, Miltefosine]",SIp: Selectivity Index for promastigotes (CC50 HepG2/EC50 promastigotes),[1],8.5
same,SIa: Selectivity Index for amastigotes (CC50 HepG2/EC50 amastigotes),L. infantum amastigotes,21
same,CC50 at 72 h,HepG2 cytotoxicity,50.4 ± 4.3 µM
